From paper PMC2581794 (Bioorganic & medicinal chemistry, 2008)

How the values were obtained:
Lck = Lck (Homo sapiens, UniProt P06239); experiment: Photoaffinity-labeling; assay type: biochemical; conditions: for photolabeling of Lck in the presence of an ATP-competitive inhibitor of Lck: Figure S2, competition with ATP-competitive Lck inhibitor; for photolabeling efficiency of Lck (in words): compared with compound 1
How it was run: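 Commercial Lck photolabelled with biotin-tagged benzophenone ligands at 0, 3, 9, 18, 36, 90 and 180 µM. Western blot on PVDF: after blocking, streptavidin-HRP (1:10,000 in 3% non-fat milk/TBS-T) and ECL-Plus chemiluminescence. Bands quantified with background subtracted as 0%; 100% = maximal band of reference photoligand at 180 µM. EC50 from sigmoidal fit of triplicates (n = 3), with 95% CI.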

[1] = Decomposition of free photoligands under UV light; assay type: physicochemical; conditions: UV-A lamp λmax 350 nm, up to 30 min, HPLC
How it was run: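 Each probe at 30 µM in buffer was held on ice about 5 cm below six 15 W blacklight lamps (λmax 350 nm). Aliquots taken at 0, 10 and 30 min were analysed by RP-HPLC with UV detection at 280 nm. Intact probe concentration was estimated from chromatogram peak areas.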

Chain of Lck (P06239 whole entry): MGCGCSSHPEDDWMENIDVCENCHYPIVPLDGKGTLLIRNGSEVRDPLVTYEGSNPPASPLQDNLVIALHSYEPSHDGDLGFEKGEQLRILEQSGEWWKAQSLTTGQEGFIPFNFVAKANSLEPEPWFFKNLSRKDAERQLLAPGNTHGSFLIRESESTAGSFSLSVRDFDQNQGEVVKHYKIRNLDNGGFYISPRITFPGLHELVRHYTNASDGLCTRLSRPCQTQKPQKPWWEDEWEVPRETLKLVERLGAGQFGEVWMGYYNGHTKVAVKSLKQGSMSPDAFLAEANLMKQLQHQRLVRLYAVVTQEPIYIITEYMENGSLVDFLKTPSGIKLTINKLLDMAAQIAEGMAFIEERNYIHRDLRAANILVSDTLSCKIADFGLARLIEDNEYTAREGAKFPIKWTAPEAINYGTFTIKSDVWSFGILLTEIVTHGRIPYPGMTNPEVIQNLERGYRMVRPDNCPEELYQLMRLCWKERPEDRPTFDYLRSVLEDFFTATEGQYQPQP

photolabeling of Lck in the presence of an ATP-competitive inhibitor of Lck (Lck) | SMILES | photolabeling efficiency of Lck (in words) (Lck) | decomposition of free ligand under UV (in words) [1]
completely blocked | Nc1ncnc2c1ncn2CC(=O)N(CCNC(=O)[C@@H](CCC(=O)O)NC(=O)[C@H](Cc1ccc(C(=O)c2ccccc2)cc1)NC(=O)CCCNC(=O)CCCC[C@@H]1SC[C@@H]2NC(=O)N[C@@H]21)CC(=O)NCC(=O)O [Compound 3] | comparable to that of 1 | –
completely blocked | Nc1ncnc2c1ncn2CC(=O)N(CCNC(=O)CCCNC(=O)[C@H](Cc1ccc(C(=O)c2ccccc2)cc1)NC(=O)CCCNC(=O)CCCC[C@@H]1SC[C@@H]2NC(=O)N[C@@H]21)CC(=O)NCC(=O)O [Compound 6] | – | –
completely blocked | Nc1ncnc2c1ncn2CC(=O)N(CCNC(=O)CNC(=O)[C@H](Cc1ccc(C(=O)c2ccccc2)cc1)NC(=O)CCCNC(=O)CCCC[C@@H]1SC[C@@H]2NC(=O)N[C@@H]21)CC(=O)NCC(=O)O [Compound 1] | – | –

The next lines start with the compound.

SMILES | photolabeling of Lck in the presence of an ATP-competitive inhibitor of Lck (Lck) | photolabeling efficiency of Lck (in words) (Lck) | decomposition of free ligand under UV (in words) [1]
Nc1ncnc2c1ncn2CC(=O)N(CCNC(=O)[C@@H](CO)NC(=O)[C@H](Cc1ccc(C(=O)c2ccccc2)cc1)NC(=O)CCCNC(=O)CCCC[C@@H]1SC[C@@H]2NC(=O)N[C@@H]21)CC(=O)NCC(=O)O [Compound 2] | completely blocked | comparable to that of 1 | –
Nc1ncnc2c1ncn2CC(=O)N(CCNC(=O)[C@H]1CCCN1C(=O)[C@H](Cc1ccc(C(=O)c2ccccc2)cc1)NC(=O)CCCNC(=O)CCCC[C@@H]1SC[C@@H]2NC(=O)N[C@@H]21)CC(=O)NCC(=O)O [Compound 4] | – | – | almost identical to that of 1
